Results taken from ChEMBL document CHEMBL3593178, “Synthesis and evaluation of hedgehog signaling inhibitor with novel core system” (Bioorg Med Chem, 2015).

Experiments:
[1] = AUC (0 to 8 hrs) in non-fasted mouse at 10 mg/kg, po cassette dosing by LC/MS/MS analysis; assay type: ADME, organism-based; set-up: dose 10 mg/kg, time < 8 hr, route oral; conditions: in vivo
How it was run: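 Single 10 mg/kg oral cassette dose to nonfasted mice; blood sampled, plasma separated by centrifugation, deproteinized with MeCN containing internal standard, supernatant diluted in 10 mmol/L HCOONH4/0.2% formic acid–MeCN with 0.2% formic acid (9:1), recentrifuged, concentrations quantified by LC/MS/MS; AUC from 0 to 8 h.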

[2] = Inhibition of hedgehog signaling pathway in mouse NIH/3T3 cells after 48 hrs by Gli-luciferase reporter gene assay; assay type: cell-based; conditions: NIH3T3, 48 h
How it was run: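 NIH3T3 cells stably carrying Gli-luciferase reporter, kept in DMEM/10% FBS with 500 µg/mL G418, seeded at 7.5 × 10³ cells/well on collagen-coated plates overnight at 37 °C, 5% CO2; then recombinant mouse Shh-N plus compound (final 0.03–1000 nM, 5.8% FBS), n = 4 wells, 48 h; luciferase read with Bright-Glo; 0.1% DMSO ± 1 µg/mL Shh-N as controls; IC50 mean of four.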

[3] = In vivo inhibition of Gli1 mRNA expression in mouse bearing human PAN-04 cells assessed as expression level at 25 mg/kg, po bid after 24 hrs by qPCR analysis relative to control; assay type: functional
How it was run: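 Nude mice bearing human primary pancreatic tumor PAN-04 given compound orally twice daily at 25 mg/kg; tumors excised 24 h after first dose, stored in RNAlater; mouse stromal Gli1 mRNA quantified with mouse Gli1 and mouse GAPDH probe sets; expressed relative to controls.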

SMILES	AUC(0-t) at 8 h [1] [µg·h/mL]	IC50 [2] [nM]	Gli1 mRNA expression relative to control [3] [%]
CCc1nc2c(c(OCC(F)(F)F)c(C(=O)NC3CCN(C(=O)CO)CC3)n2C)c(=O)n1CC(=O)c1ccccc1		6.2	
CCc1cc2c(c(OCC(F)(F)F)c(C(=O)NC3CCN(C(=O)CO)CC3)n2C)c(=O)n1CC(=O)c1ccccc1 [TAK-441]	28.3	4.4	4
CCc1nc2c(cc1CC(=O)c1ccccc1)c(OCC(F)(F)F)c(C(=O)NC1CCN(C(=O)CO)CC1)n2C		46	

These reach a lower IC50 [2]. Values come first.

AUC(0-t) at 8 h [1] [µg·h/mL]	IC50 [2] [nM]	SMILES	Gli1 mRNA expression relative to control [3] [%]
0.984	3.9	CCc1cc2c(nc1NC(=O)c1ccccc1)c(OCC(F)(F)F)c(C(=O)NC1CCN(C(=O)CO)CC1)n2C	87
10.8	3.6	CCc1nc2c(cc1NC(=O)c1ccccc1)c(OCC(F)(F)F)c(C(=O)NC1CCN(C(=O)CO)CC1)n2C	24
0.925	3.1	CCc1nc2c(nc1NC(=O)c1ccccc1)c(OCC(F)(F)F)c(C(=O)NC1CCN(C(=O)CO)CC1)n2C	57
1.27	2.6	CCc1cc2c(cc1NC(=O)c1ccccc1)c(OCC(F)(F)F)c(C(=O)NC1CCN(C(=O)CO)CC1)n2C	50
